Measurements published in ChEMBL document CHEMBL4007402 (J Med Chem, 2017).

How the values were obtained:
[1] = Growth inhibition of mouse BAF3 cells after 72 hrs by CellTiter-Glo or CCK-8 assay; type: cell-based
In short: (§1)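 Isogenic murine BaF3 cells transformed with TEL-fused kinases, whose proliferation depends on the fused kinase, were used. Parental BaF3 cells served as the general selectivity counter-screen. The anti-proliferative read-out was reported as GI50.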

[2] = biological target: Mast/stem cell growth factor receptor Kit (Homo sapiens) (UniProt P10721); test: Inhibition of recombinant TEL-fused c-KIT (unknown origin) expressed in mouse BAF3 cells assessed as growth inhibition after 72 hrs by CellTiter-Glo or CCK-8 assay; type: cell-based; in short: as §1
[3] = Tmax in Sprague-Dawley rat at 10 mg/kg, po; type: ADME, organism-based; details: in vivo
In short: (§2)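 Sprague Dawley rats given a single i.v. dose of 1 mg/kg or an oral dose of 10 mg/kg. Plasma AUC(0-t), AUC(0-∞), MRT(0-t), T1/2, Tmax and Cmax were derived and reported as mean±SD.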

[4] = test system: 5637; test: Growth inhibition of human 5637 cells after 72 hrs by CellTiter-Glo or CCK-8 assay; type: functional; details: Homo sapiens, 5637, 72 h
[5] = biological target: T1, Epithelial discoidin domain-containing receptor 1 (Homo sapiens, UniProt Q08345); test: Inhibition of human GST-tagged DDR1 catalytic domain expressed in baculovirus expression system by LanthaScreen assay
[6] = Growth inhibition of CHL cells after 72 hrs by CellTiter-Glo or CCK-8 assay; type: cell-based, Cricetulus griseus; details: chinese hamster
[7] = Cmax in Sprague-Dawley rat at 1 mg/kg, iv up to 8 hrs; type: ADME, organism-based; parameters: dose 1 mg/kg, route intravenous; details: in vivo; in short: as §2
[8] = test system: DU-145; test: Growth inhibition of human DU145 cells after 72 hrs by CellTiter-Glo or CCK-8 assay; type: functional; details: DU-145, 72 h
[9] = biological target: Platelet-derived growth factor receptor beta (Homo sapiens) (UniProt P09619); test: Inhibition of recombinant TEL-fused PDGFR-beta (unknown origin) expressed in mouse BAF3 cells assessed as growth inhibition after 72 hrs by CellTiter-Glo or CCK-8 assay; type: cell-based; in short: as §1
[10] = test system: J82; test: Growth inhibition of human J82 cells after 72 hrs by CellTiter-Glo or CCK-8 assay; type: functional; details: J82, 72 h
[11] = biological target: Tyrosine-protein kinase ABL1 (Homo sapiens) (UniProt P00519); test: Inhibition of recombinant TEL-fused ABL (unknown origin) expressed in mouse BAF3 cells assessed as growth inhibition after 72 hrs by CellTiter-Glo or CCK-8 assay; type: cell-based; in short: as §1
[12] = test system: PC-3; test: Growth inhibition of human PC3 cells after 72 hrs by CellTiter-Glo or CCK-8 assay; type: functional; details: PC-3, 72 h
[13] = test system: 769-P; test: Growth inhibition of human 769-P cells after 72 hrs by CellTiter-Glo or CCK-8 assay; type: functional
[14] = biological target: T2, Mitogen-activated protein kinase 14 (Homo sapiens, UniProt Q16539); test: Binding affinity to full length human p38alpha (1 to 360 amino acid residues) expressed in bacterial expression system assessed as percent control number at 1 uM by KINOMEscan assay
In short: (§3)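 KINOMEscan competition binding panel of 468 kinases, with the compound tested at 1 µM. Binding is expressed as percent of control relative to DMSO.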

[15] = Mean residence time (0 to t) in Sprague-Dawley rat at 10 mg/kg, po; type: ADME, organism-based; details: in vivo; in short: as §2
[16] = Growth inhibition of CHO cells after 72 hrs by CellTiter-Glo or CCK-8 assay; type: cell-based, Cricetulus griseus; details: chinese hamster
[17] = biological target: Epidermal growth factor receptor (Homo sapiens) (UniProt P00533); test: Inhibition of recombinant TEL-fused EGFR (unknown origin) expressed in mouse BAF3 cells assessed as growth inhibition after 72 hrs by CellTiter-Glo or CCK-8 assay; type: cell-based; in short: as §1
[18] = AUC (0 to infinity) in Sprague-Dawley rat at 1 mg/kg, iv up to 8 hrs; type: ADME, organism-based; parameters: dose 1 mg/kg, route intravenous, time infinity; details: in vivo; in short: as §2
[19] = biological target: T2, Mitogen-activated protein kinase 14; test: Inhibition of full-length recombinant human GST-tagged p38alpha expressed in Escherichia coli by Z'-LYTE assay
[20] = biological target: T1, Epithelial discoidin domain-containing receptor 1; test: Binding affinity to human DDR1 (565 to 876 amino acid residues) expressed in bacterial expression system assessed as percent control number at 1 uM by KINOMEscan assay; in short: as §3
[21] = biological target: Tyrosine-protein kinase ABL1 (Homo sapiens) (UniProt P00519); test: Binding affinity to human phosphorylated ABL1 (229 to 512 amino acid residues) expressed in mammalian expression system assessed as percent control number at 1 uM by KINOMEscan assay; in short: as §3
[22] = test system: ACHN; test: Growth inhibition of human ACHN cells after 72 hrs by CellTiter-Glo or CCK-8 assay; type: functional
[23] = test system: EJ; test: Growth inhibition of human EJ cells after 72 hrs by CellTiter-Glo or CCK-8 assay; type: functional
[24] = Growth inhibition of human bladder cancer cells after 72 hrs by CellTiter-Glo or CCK-8 assay; type: functional; details: Bladder cancer cell
[25] = biological target: Receptor-type tyrosine-protein kinase FLT3 (Homo sapiens) (UniProt P36888); test: Inhibition of recombinant TEL-fused FLT3 (unknown origin) expressed in mouse BAF3 cells assessed as growth inhibition after 72 hrs by CellTiter-Glo or CCK-8 assay; type: cell-based; in short: as §1
[26] = Half-life in Sprague-Dawley rat at 1 mg/kg, iv; type: ADME, organism-based; details: in vivo; in short: as §2
[27] = AUC (0 to t) in Sprague-Dawley rat at 10 mg/kg, po up to 24 hrs; type: ADME, organism-based; parameters: time < 24 hr, dose 10 mg/kg, route oral; details: in vivo; in short: as §2
[28] = AUC (0 to infinity) in Sprague-Dawley rat at 10 mg/kg, po up to 24 hrs; type: ADME, organism-based; parameters: dose 10 mg/kg, time infinity, route oral; details: in vivo; in short: as §2
[29] = Half-life in Sprague-Dawley rat at 10 mg/kg, po; type: ADME, organism-based; details: in vivo; in short: as §2
[30] = test system: A498; test: Growth inhibition of human A498 cells after 72 hrs by CellTiter-Glo or CCK-8 assay; type: functional; details: A498, 72 h
[31] = Cmax in Sprague-Dawley rat at 10 mg/kg, po up to 24 hrs; type: ADME, organism-based; parameters: dose 10 mg/kg, route oral; details: in vivo; in short: as §2
[32] = Mean residence time (0 to t) in Sprague-Dawley rat at 1 mg/kg, iv; type: ADME, organism-based; details: in vivo; in short: as §2
[33] = Tmax in Sprague-Dawley rat at 1 mg/kg, iv; type: ADME, organism-based; details: in vivo; in short: as §2
[34] = biological target: Tyrosine-protein kinase ABL1 (Homo sapiens) (UniProt P00519); test: Inhibition of human nonphosphorylated ABL1 (229 to 512 amino acid residues) expressed in mammalian expression system assessed as remaining activity at 1 uM by KINOMEscan assay relative to control; in short: as §3
[35] = test system: T-24; test: Growth inhibition of human T24 cells after 72 hrs by CellTiter-Glo or CCK-8 assay; type: functional; details: T-24, 72 h
[36] = biological target: Platelet-derived growth factor receptor alpha (Homo sapiens) (UniProt P16234); test: Inhibition of recombinant TEL-fused PDGFR-alpha (unknown origin) expressed in mouse BAF3 cells assessed as growth inhibition after 72 hrs by CellTiter-Glo or CCK-8 assay; type: cell-based; in short: as §1

Chain of Tyrosine-protein kinase ABL1 (Homo sapiens) (P00519 whole entry, the tested form may be a part): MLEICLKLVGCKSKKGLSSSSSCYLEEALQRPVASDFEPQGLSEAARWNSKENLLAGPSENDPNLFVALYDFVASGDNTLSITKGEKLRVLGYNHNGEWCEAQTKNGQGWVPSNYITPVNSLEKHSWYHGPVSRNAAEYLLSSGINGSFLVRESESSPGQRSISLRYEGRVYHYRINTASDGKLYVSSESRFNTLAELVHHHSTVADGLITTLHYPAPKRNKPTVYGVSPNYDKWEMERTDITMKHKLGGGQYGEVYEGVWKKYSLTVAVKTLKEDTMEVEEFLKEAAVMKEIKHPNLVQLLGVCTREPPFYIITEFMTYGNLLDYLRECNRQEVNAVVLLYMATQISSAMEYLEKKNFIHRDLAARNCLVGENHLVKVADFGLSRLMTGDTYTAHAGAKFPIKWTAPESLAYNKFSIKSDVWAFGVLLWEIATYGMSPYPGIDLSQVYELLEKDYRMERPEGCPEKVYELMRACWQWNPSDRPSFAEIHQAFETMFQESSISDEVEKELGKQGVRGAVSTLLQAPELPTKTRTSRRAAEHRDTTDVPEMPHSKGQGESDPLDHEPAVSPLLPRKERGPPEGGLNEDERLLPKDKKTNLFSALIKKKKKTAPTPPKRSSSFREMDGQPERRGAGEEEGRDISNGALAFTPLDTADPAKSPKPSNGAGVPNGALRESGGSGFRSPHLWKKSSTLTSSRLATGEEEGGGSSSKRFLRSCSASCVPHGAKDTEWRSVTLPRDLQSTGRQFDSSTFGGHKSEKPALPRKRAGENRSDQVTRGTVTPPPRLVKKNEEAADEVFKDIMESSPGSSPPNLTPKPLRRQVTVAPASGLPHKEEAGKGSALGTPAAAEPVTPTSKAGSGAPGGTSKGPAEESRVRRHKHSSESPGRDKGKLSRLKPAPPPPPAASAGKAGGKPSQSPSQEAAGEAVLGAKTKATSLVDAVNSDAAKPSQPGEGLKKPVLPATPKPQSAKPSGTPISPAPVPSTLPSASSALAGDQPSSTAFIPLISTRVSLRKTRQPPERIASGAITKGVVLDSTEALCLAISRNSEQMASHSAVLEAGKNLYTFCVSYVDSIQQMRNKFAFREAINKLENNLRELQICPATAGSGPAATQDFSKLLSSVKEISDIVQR
T2 sequence (Q16539 whole entry, the tested form may be a part): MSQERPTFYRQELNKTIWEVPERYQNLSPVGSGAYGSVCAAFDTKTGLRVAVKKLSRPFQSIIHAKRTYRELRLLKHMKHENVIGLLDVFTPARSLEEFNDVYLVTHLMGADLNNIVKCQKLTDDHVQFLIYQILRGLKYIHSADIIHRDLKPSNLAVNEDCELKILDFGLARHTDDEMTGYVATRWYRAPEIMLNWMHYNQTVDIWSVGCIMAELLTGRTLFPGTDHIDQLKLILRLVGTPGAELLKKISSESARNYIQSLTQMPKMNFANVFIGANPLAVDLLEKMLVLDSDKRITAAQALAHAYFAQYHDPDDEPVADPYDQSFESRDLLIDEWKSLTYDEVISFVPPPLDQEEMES
T1 sequence (Q08345 whole entry, the tested form may be a part): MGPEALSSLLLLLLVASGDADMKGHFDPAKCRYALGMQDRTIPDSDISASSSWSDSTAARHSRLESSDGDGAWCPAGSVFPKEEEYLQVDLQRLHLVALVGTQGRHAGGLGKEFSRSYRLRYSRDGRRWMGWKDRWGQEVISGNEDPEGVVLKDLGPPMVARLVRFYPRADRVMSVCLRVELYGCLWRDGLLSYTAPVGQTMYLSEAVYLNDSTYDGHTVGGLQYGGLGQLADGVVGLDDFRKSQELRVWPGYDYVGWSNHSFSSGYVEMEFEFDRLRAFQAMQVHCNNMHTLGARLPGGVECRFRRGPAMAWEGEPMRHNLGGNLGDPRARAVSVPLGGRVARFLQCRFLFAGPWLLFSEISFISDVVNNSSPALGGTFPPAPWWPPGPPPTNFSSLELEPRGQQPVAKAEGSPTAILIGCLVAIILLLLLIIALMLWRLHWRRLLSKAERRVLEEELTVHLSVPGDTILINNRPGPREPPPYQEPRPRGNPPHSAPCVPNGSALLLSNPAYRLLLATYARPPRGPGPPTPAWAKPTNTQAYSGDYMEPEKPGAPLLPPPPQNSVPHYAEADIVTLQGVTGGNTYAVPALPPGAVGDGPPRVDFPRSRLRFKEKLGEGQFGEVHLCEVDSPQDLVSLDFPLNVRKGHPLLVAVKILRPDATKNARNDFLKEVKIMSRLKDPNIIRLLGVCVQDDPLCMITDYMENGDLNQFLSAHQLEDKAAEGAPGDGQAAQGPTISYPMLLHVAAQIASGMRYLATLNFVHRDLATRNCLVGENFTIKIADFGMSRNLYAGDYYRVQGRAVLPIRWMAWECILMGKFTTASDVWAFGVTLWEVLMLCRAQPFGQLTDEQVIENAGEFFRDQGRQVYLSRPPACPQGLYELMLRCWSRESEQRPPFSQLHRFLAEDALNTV
Chain of Epidermal growth factor receptor (Homo sapiens) (P00533 whole entry, the tested form may be a part): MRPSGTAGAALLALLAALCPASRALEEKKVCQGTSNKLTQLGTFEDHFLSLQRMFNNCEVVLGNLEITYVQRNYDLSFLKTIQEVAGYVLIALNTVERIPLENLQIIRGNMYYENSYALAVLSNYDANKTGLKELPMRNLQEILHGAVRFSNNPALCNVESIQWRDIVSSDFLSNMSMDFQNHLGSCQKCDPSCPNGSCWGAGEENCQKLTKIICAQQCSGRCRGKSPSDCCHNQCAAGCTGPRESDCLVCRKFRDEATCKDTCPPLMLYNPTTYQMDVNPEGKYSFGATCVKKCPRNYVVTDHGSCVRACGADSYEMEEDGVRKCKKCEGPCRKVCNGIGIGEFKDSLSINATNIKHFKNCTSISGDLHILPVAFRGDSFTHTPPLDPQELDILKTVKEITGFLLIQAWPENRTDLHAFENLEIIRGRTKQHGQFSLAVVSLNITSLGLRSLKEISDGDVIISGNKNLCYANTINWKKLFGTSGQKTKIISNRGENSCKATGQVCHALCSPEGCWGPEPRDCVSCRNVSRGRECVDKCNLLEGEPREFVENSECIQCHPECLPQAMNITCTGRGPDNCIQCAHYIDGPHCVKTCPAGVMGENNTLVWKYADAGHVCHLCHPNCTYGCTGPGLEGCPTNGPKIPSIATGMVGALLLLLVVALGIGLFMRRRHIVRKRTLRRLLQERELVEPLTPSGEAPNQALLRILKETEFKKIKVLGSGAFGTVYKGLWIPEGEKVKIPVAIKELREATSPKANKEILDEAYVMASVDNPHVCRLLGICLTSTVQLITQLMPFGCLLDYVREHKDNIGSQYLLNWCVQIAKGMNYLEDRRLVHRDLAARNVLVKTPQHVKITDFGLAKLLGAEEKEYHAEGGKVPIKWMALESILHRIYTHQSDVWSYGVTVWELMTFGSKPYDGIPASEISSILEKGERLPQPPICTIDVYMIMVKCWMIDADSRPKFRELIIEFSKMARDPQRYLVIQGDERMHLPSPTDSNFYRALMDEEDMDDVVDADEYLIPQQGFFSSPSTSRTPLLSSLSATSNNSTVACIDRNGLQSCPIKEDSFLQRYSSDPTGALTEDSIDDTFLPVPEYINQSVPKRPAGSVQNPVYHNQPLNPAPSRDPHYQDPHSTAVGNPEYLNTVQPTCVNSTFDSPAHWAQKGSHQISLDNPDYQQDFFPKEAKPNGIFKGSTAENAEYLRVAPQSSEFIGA
Chain of Mast/stem cell growth factor receptor Kit (Homo sapiens) (P10721 whole entry, the tested form may be a part): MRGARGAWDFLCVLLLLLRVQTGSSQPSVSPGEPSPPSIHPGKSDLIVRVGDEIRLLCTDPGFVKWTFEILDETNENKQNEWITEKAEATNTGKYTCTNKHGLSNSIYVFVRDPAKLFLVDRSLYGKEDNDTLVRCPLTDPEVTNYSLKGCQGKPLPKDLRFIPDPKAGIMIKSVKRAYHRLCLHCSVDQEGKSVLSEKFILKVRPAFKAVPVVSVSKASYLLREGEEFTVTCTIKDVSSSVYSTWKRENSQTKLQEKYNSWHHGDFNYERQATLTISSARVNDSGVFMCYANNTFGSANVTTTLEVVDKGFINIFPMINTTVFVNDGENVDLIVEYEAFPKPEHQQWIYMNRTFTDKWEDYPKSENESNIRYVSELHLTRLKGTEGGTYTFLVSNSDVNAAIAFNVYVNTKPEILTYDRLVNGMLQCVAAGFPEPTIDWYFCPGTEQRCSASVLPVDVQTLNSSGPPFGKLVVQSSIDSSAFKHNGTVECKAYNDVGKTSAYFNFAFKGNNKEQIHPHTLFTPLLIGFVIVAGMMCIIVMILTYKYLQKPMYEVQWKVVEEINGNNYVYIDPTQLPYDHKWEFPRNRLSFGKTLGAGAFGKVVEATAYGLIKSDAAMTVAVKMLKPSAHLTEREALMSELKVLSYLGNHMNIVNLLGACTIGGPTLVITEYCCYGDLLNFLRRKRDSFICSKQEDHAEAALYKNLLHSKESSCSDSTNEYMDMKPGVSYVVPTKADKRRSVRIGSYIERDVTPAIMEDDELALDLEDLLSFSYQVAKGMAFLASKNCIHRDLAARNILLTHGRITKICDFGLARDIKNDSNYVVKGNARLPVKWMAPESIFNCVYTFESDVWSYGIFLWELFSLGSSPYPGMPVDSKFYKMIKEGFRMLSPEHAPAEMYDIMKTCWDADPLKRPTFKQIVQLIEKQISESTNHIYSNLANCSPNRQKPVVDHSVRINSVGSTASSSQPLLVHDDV

GI50 [2]: 2.01 µM | Tmax [3]: 11.4 min | IC50 [5]: 0.265 µM | Cmax [7]: 13600 ng/mL | GI50 [8]: 7.89 µM | GI50 [9]: 0.91 µM | GI50 [11]: 2.56 µM | GI50 [12]: 3.45 µM | Activity [14]: 0% | MRT last [15]: 166 min | GI50 [17]: > 10 µM | AUC(0-inf) [18]: 1390 ng·h/mL | IC50 [19]: 0.106 µM | Activity [20]: 0.05% | Activity [21]: 6.5% | GI50 [22]: 4.93 µM | GI50 [25]: > 10 µM | half-life [26]: 48 min | AUC(0-t) at 24 h [27]: 13.4 ng·h/mL | AUC(0-inf) [28]: 27.6 ng·h/mL | half-life [29]: 367 min | Cmax [31]: 5.58 ng/mL | MRT last [32]: 13.4 min | Tmax [33]: 1.02 min | Activity [34]: 0.7% | GI50 [36]: 0.67 µM
SMILES: C=CC(=O)Nc1cc(Nc2ncc(C(=O)Nc3cc(NC(=O)c4cc(OC)c(OC)c(OC)c4)ccc3C)c(NC)n2)ccc1C
GI50 at 72 h [1]: > 10 µM | GI50 [4]: > 10 µM | GI50 at 72 h [6]: > 10 µM | GI50 [10]: 5.78 µM | GI50 [13]: > 10 µM | GI50 at 72 h [16]: > 10 µM | GI50 [23]: > 10 µM | GI50 [24]: 8.87 µM | GI50 [30]: > 10 µM | GI50 [35]: 8.98 µM
